This note sets out measurements from publication PMC2702655 (Archives of biochemistry and biophysics, 2009).

Entries after “also recorded” stand apart in the source; their conditions may differ.

Test [1] concerns eNOS. Put plainly: eNOS oxygenase activity, L-[3H]citrulline formation. It is filed as biochemical, human. Particulars: 50 nM eNOS, 1 μM calmodulin, 0.5 mM Ca2+, 10 μM L-arginine, 37 °C, 5 min, varied peptide concentrations. The essentials: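 Steady-state reaction in 25 mM Tris pH 7.5, 100 mM NaCl, 0.1 mM EGTA, 0.1 mM EDTA, 100 μM β-NADPH, 100 μM H4B and 1 μCi L-[3H]arginine tracer. Read-out was L-[3H]citrulline formed. Activity was normalized as percent of the rate without peptide. Mean ± standard deviation of triplicate experiments.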

Another test relates to CaM mutant B1234Q. Put plainly: Gel mobility-shift assay of peptide binding to CaM mutant B1234Q. Set-up: species or system human. Particulars: CaM:peptide ratio 1:10, 100 μM Ca2+. The essentials:
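Calmodulin mutant with Glu→Gln at all four Ca2+ sites ([…]), expressed in E. coli BL21(DE3) and purified by heat treatment at 70°C, ammonium sulfate fractionation and gel filtration. Test peptide and mutant were incubated at a 1:10 CaM:peptide ratio for 1 h in 20 mM Tris pH 7.5 with 100 μM Ca2+. Samples ran on 18% nondenaturing, non-reducing PAGE with 100 μM free Ca2+ in gel buffers, then Coomassie staining.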

The test system of a further test is CaM. The test can be described thus: Intrinsic tryptophan fluorescence of peptides with CaM. The class given is binding, human. Particulars: 100 μM Ca2+; 5 μM peptide + 5 μM CaM, 20 mM Tris pH 7.5, excitation 290 nm. The essentials:
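Test peptides carry tryptophan. Each peptide (5 μM) was measured with or without 5 μM E. coli-expressed wild-type CaM in 20 mM Tris pH 7.5 containing 100 μM Ca2+, with 1 mM EGTA in place of Ca2+ as the low-Ca2+ condition. Intrinsic fluorescence was excited at 290 nm and emission scanned from 300 to 450 nm, 2-nm slits. Intensity and emission peak position were compared.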

Test [2] concerns eNOS. Put plainly: Cytochrome c reductase activity of eNOS. It is filed as biochemical, human. Particulars: 10 μM peptide, with CaM. The essentials: (§1)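 Purified eNOS in Tris-HCl pH 7.5 with NaCl, 10% glycerol, NADPH and enzyme at 37 °C, with or without each peptide, and with or without CaM plus 100 μM CaCl2. Cytochrome c reduction used cytochrome c as electron acceptor. Ferricyanide reduction used the same mixture with ferricyanide in place of cytochrome c.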

Test [3] has as its system eNOS. Put plainly: Ferricyanide reduction by eNOS. The conditions noted are these: 10 μM peptide, with CaM. It is filed as biochemical, human. The essentials:
as §1

Consider PKFPRVKNWEVGSITYDTLS [Peptide E0], for which the “Effect on eNOS oxygenase activity (L-citrulline formation), in words” value (“Effect on eNOS oxygenase activity” below) in the test on eNOS [1] is given as “did not interfere with eNOS catalytic activity”.

On to “RRPKRREIPL^1KVLV^5KAV^8LFACML^14M [Peptide M2]”, for which the “Binding to B1234Q (disappearance of free B1234Q band)” value in the test with CaM mutant B1234Q is “able to bind B1234Q; also recorded: binds B1234Q with the highest affinity”.

On to “TKQA^1WRNA^5PRC^8IG^10RIQW^14SNL [Peptide M1]”, for which the “Binding to B1234Q (disappearance of free B1234Q band)” value in the test with CaM mutant B1234Q is listed as “able to bind B1234Q”. Also, in the test on CaM, the “Increase in tryptophan fluorescence intensity induced by CaM” value was 2 fold.

In the case of “VTSRIRTQSF^1SLQERQL^8RGAVPW^14 [Peptide E5]”, the “Effect on eNOS oxygenase activity” value with eNOS [1] is “did not interfere with eNOS catalytic activity”.

Consider “YNSSPRPEQHKSY^1KIRF^5NSI^8SCSDPL^14 [Peptide E3]”, for which the “Effect on eNOS oxygenase activity” value in the test on eNOS [1] was “weak inhibition on citrulline formation”. In addition, the “Inhibition of cytochrome c reduction” value in the test with eNOS [2] is on record as “no effect on electron transfer within reductase domain”. Moreover, the “Inhibition of ferricyanide reduction” value in the test with eNOS [3] is listed as “no effect on electron transfer within reductase domain”.
